Measurements: ChEMBL document CHEMBL3745659, “Synthesis and Characterization of 4,11-Diaminoanthra[2,3-b]furan-5,10-diones: Tumor Cell Apoptosis through tNOX-Modulated NAD(+)/NADH Ratio and SIRT1” (J Med Chem, 2015)
Calls of active or inactive are those of the source. The calls are words filed in the database; no cut-off is given here.

How the values were obtained:
[1] = molecular target: T1, DNA topoisomerase 1 (Homo sapiens) (UniProt P11387); assay: Inhibition of Top1 (unknown origin)-mediated relaxation of pBR322 DNA at 2.5 uM incubated for 30 mins by ethidium bromide staining-based gel electrophoresis assay
T1 sequence (whole entry): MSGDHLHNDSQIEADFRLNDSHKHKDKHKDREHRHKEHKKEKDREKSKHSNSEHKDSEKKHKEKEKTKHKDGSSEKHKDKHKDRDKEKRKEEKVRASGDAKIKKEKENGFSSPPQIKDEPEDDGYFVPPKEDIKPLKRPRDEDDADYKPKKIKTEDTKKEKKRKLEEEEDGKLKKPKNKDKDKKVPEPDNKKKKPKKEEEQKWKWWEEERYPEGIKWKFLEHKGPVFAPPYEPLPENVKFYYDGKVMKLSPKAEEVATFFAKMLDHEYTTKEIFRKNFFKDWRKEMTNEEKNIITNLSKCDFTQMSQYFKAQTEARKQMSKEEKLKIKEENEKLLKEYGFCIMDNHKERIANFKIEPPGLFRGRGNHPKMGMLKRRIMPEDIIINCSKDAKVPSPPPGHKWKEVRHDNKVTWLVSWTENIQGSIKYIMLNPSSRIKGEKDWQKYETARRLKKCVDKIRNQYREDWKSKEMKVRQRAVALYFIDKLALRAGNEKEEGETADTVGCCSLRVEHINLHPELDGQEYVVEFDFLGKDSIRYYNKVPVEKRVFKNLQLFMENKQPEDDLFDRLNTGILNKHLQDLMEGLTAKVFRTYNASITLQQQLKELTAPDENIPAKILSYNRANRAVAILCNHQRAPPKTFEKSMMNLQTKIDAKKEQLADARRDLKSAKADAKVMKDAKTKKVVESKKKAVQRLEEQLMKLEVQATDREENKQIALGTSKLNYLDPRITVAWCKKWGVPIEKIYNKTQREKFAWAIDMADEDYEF
Procedure, shortened: (§1)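 Supercoiled pBR322 plasmid treated with Top1 without drug or with compound at 0.5, 2.5 or 10 µM; camptothecin as reference; relaxation assessed by gel electrophoresis.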

[2] = molecular target: T2, NAD-dependent protein deacetylase sirtuin-1 (Homo sapiens) (UniProt Q96EB6); assay: Inhibition of human recombinant SIRT1 deacetylase activity using Arg-His-Lys-Lys(epsilon-acetyl)-AMC as substrate incubated for 45 mins by fluorescence analysis
T2 sequence (whole entry): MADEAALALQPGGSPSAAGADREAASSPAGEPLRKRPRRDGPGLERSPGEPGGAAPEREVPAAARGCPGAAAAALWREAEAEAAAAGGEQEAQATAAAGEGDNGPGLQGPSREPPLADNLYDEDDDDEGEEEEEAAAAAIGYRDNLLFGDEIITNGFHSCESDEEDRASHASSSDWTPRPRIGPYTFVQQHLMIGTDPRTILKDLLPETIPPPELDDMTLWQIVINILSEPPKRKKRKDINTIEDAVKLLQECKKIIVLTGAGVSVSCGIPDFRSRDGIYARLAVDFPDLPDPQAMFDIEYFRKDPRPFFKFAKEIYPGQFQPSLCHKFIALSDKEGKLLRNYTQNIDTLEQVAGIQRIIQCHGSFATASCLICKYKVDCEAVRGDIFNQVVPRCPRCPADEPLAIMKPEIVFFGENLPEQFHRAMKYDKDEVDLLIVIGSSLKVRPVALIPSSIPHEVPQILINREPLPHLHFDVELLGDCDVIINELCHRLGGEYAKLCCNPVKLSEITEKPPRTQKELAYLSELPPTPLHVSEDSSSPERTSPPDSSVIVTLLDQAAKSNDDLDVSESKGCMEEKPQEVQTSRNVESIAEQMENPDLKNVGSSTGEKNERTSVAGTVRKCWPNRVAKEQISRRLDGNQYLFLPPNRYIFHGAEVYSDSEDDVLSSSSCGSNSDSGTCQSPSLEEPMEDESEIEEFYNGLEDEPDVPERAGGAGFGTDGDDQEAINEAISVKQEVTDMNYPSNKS

HeLa = assay: Antiproliferative activity against human HeLa cells after 72 hrs by MTT assay; type: functional, cell-based
L1210 = assay: Antiproliferative activity against mouse L1210 cells after 72 hrs by MTT assay; conditions: L1210, 72 h
[3] = Antiproliferative activity against human HCT116 cells after 72 hrs by MTT assay; type: functional, cell-based; conditions: HCT-116, 72 h
CCRF-CEM = assay: Antiproliferative activity against human CEM cells after 72 hrs by MTT assay; type: functional, cell-based
AGS [4] = assay: Upregulation of caspase3-directed PARP cleavage in human AGS cells at 5 uM after 24 hrs by Western blot analysis; type: functional, cell-based
AGS [5] = assay: Downregulation of Bid protein level in human AGS cells after 24 hrs by Western blot analysis; type: functional, cell-based
AGS [6] = assay: Upregulation of phosphorylated p53 level in human AGS cells at 1 and 5 uM after 24 hrs by Western blot analysis; type: functional, cell-based
AGS [7] = assay: Induction of apoptosis in human AGS cells assessed as change in mitochondrial transmembrane potential incubated for 1.5 hrs by DiOC6(3) dye-based flow cytometric analysis; type: functional, cell-based
[8] = molecular target: T2, NAD-dependent protein deacetylase sirtuin-1 (Homo sapiens); assay: Inhibition of human recombinant SIRT1 deacetylase activity using Arg-His-Lys-Lys(epsilon-acetyl)-AMC as substrate at 5 uM incubated for 45 mins by fluorescence analysis
AGS [9] = assay: Downregulation of tNOX protein level in human AGS cells at 0.1 to 0.5 uM after 24 hrs by Western blot analysis; type: functional, cell-based
AGS [10] = assay: Downregulation of SIRT1 protein level in human AGS cells at 1 and 5 uM after 24 after 24 hrs by Western blot analysis; type: functional, cell-based
AGS [11] = assay: Induction of apoptosis in human AGS cells after 24 hrs by annexin V-FITC staining-based flow cytometric analysis; type: functional, cell-based
Procedure, shortened: (§2)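 AGS cells exposed to compound for 24 h; Annexin V-FITC staining and flow cytometry used to give percentage of apoptotic cells; mean ± S.E. from at least three independent experiments.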

AGS [12] = assay: Upregulation of acetylated p53 level in human AGS cells at 1 and 5 uM after 24 hrs by Western blot analysis; type: functional, cell-based
[13] = Antiproliferative activity against human K562/4 cells after 72 hrs by MTT assay; type: functional, cell-based; conditions: K562/4, 72 h
K562 [14] = assay: Antiproliferative activity against human K562 cells after 72 hrs by MTT assay; type: functional, cell-based; conditions: K562, 72 h
K562 [15] = assay: Resistance index, ratio of IC50 for human K562/4 cells to IC50 for human K562 cells; type: functional
AGS [16] = assay: Induction of apoptosis in human AGS cells assessed as necrotic cells at 10 uM after 24 hrs by annexin V-FITC staining-based flow cytometric analysis (Rvb=1.1%); type: functional
[17] = molecular target: T1, DNA topoisomerase 1 (Homo sapiens); assay: Inhibition of Top1 (unknown origin)-mediated relaxation of pBR322 DNA at 0.5 to 10 uM incubated for 30 mins by ethidium bromide staining-based gel electrophoresis assay; procedure, shortened: as §1
AGS [18] = assay: Induction of apoptosis in human AGS cells assessed as early apoptotic cells at 10 uM after 24 hrs by annexin V-FITC staining-based flow cytometric analysis (Rvb=9.8%); type: functional; procedure, shortened: as §2
AGS [19] = assay: Upregulation of caspase3-directed PARP cleavage in human AGS cells at 1 to 5 uM after 24 hrs by Western blot analysis; type: functional, cell-based
AGS [20] = assay: Downregulation of tNOX protein level in human AGS cells at 1 and 5 uM after 24 hrs by Western blot analysis; type: functional, cell-based
AGS [21] = assay: Induction of apoptosis in human AGS cells assessed as late apoptotic cells at 10 uM after 24 hrs by annexin V-FITC staining-based flow cytometric analysis (Rvb=5.5%); type: functional; procedure, shortened: as §2
AGS [22] = assay: Induction of apoptosis in human AGS cells assessed as viable cells at 10 uM after 24 hrs by annexin V-FITC staining-based flow cytometric analysis (Rvb=83.7%); type: functional; procedure, shortened: as §2

IC50 (HeLa) [µM] | IC50 (L1210) [µM] | IC50 (CCRF-CEM) [µM] | inhibition [8] | IC50 (K562 [14]) [µM] | SMILES | IC50 [3] [µM] | Activity (AGS [5]) | Activity (AGS [6]) | Activity (AGS [11]) | IC50 [13] [µM] | Ratio IC50 (K562 [15]) | further results
– | – | – | – | – | N=C(N)NCCNc1c2c(c(NCCNC(=N)N)c3sccc13)C(=O)c1ccccc1C2=O | – | – | – | – | – | – | inhibition [1]: Active
– | – | – | – | – | NC(=O)c1cccnc1 | – | – | – | – | – | – | inhibition [2]: Active
83.8 | 26.4 | 105 | – | – | NCCNC(=O)c1cc2c(NCCN)c3c(c(NCCN)c2o1)C(=O)c1ccccc1C3=O | 6.52 | – | – | – | – | – | –
0.55 | 0.3 | 0.75 | Active | 0.11 | NCCNc1c2c(c(NCCN)c3occc13)C(=O)c1ccccc1C2=O | 0.11 | Active | Active | Dose-dependent effect | 0.15 | 1.36 | Activity (AGS [4]): Active; Activity (AGS [7]): Active; Activity (AGS [9]): Active; Activity (AGS [10]): Active; Activity (AGS [12]): Active
0.19 | – | – | – | – | CNCCNc1c2c(c(NCCNC)c3oc(C)cc13)C(=O)c1ccccc1C2=O | 1.6 | – | – | – | 4.26 | 35.5 | –
61.3 | 26.1 | 25 | inactive | 25.2 | CN1CCN(C(=O)c2cc3c(NCCN)c4c(c(NCCN)c3o2)C(=O)c2ccccc2C4=O)CC1 | 3.1 | Active | Active | inactive | > 100 | >4 | Activity (AGS [16]): inactive; inhibition [17]: inactive; Activity (AGS [18]): inactive; Activity (AGS [19]): inactive; Activity (AGS [20]): inactive; Activity (AGS [21]): inactive; Activity (AGS [22]): inactive
